Measurements gathered from unrelated publications.
Each line is one published result; the experiments were not run side by side. pKi: −log10 of the molar value.
UGT2B7: UDP-glucuronosyltransferase 2B7 (UGT2B7, Homo sapiens, UniProt P16662)

SMILES | target or system | assay | system | conditions | endpoint | result
CN(C)CCc1c[nH]c2ccccc12 |  |  | human, plasma | intravenous, 9 mg, healthy volunteers, infusion | Tmax | 0.16 h
C=C1CC[C@@H]2[C@](C)(CO)[C@H](O)CC[C@@]2(C)[C@@H]1/C=C/C1=CCOC1=O | UGT2B7 | enzyme activity, inhibitor |  |  | pKi | 5.16
Cc1ncc2n1-c1ccc(Cl)cc1C(c1ccccc1F)=NC2 |  |  | human, plasma | oral, 2 mg, single dose | Tmax | 0.67 h
Cc1ncc2n1-c1ccc(Cl)cc1C(c1ccccc1F)=NC2 |  |  | human, plasma | intravenous, 3 µg, single dose | Tmax | 0.0333 h
CC(Cc1ccccc1)NCCn1cnc2c1c(=O)n(C)c(=O)n2C (centres unmarked) | Voltage-gated inwardly rectifying potassium channel KCNH2 (KCNH2, Homo sapiens, UniProt Q12809) | ligand displacement, radioligand |  | 10 µM | inhibition | -4%
N=C(N)NCCC[C@@H](NC(=O)[C@@H](N)Cc1ccccc1)C(=O)N[C@@H](Cc1ccccc1)C(=O)N[C@@H](CCCCN)C(N)=O |  |  | human, plasma | subcutaneous, 15 mg, patients | Tmax | 0.75 h
O=C(O)c1cn(Cc2ccc(F)cc2)c2ccccc12 | UGT2B7 | enzyme activity, substrate |  |  | Km | 61.5 µM
C=C1CCC2C(C)(CO)C(=O)CCC2(C)C1C=CC1=CCOC1=O (centres unmarked) | UGT2B7 | enzyme activity, inhibitor |  |  | pKi | 4.86
Cl.Cl.O=C(CCN1CCCCC1)c1ccc(-c2ccc(C(=O)CCN3CCCCC3)cc2)cc1 |  |  | Sprague-Dawley rat, plasma | oral, 100 mg/kg | MRT(0-t) | 12.2 h
COc1ccc(C[C@@H]2NC(=O)[C@H]([C@@H](C)O)NC(=O)[C@@H]3[C@@H]4CCN3C(=O)[C@@H]3Cc5cn(c6ccc(F)cc56)CCCCCCN(Cc5ccc(cc5)CCNC(=O)[C@]5(C)CCCN5C2=O)C(=O)CCC(=O)N[C@@H](C)C(=O)N[C@H](CNC(=O)CCCCC[N+](C)(C)C)C(=O)N[C@@H](Cc2cccc(c2)CNC(=O)CO4)C(=O)N3)cc1 |  |  | human, plasma | oral, 200 mg, single dose | Tmax | 14.5 h
CC(=C/C=C/C(C)=C/C(=O)O)/C=C1\CCCc2ccccc21 |  |  | human, plasma | oral, 20 mg, single dose, fasted, healthy volunteers | Tmax | 2.88 h
CSCC[C@H](NC(=O)COCCOCCNC(=O)COCCOCCNC(=O)CC[C@H](NC(=O)CCCCCCCCCCCCCCCCC(=O)O)C(=O)O)C(=O)N[C@H]1CSSC[C@@H](C(=O)NCC(=O)N[C@@H](CO)C(=O)NCC(=O)N[C@@H](CO)C(=O)N[C@@H](CC(=O)O)C(=O)N[C@@H](Cc2ccc(O)cc2)C(=O)N[C@@H](CCCCN)C(=O)N[C@@H](CC(=O)O)C(=O)N[C@@H](CC(=O)O)C(=O)N[C@@H](CC(=O)O)C(=O)N[C@@H](CC(=O)O)C(=O)N[C@@H](CCCCN)C(N)=O)NC(=O)[C@H](Cc2ccccc2)NC(=O)[C@@H]2CCCN2C(=O)[C@H](Cc2c[nH]c3ccccc23)NC(=O)[C@H](CC(C)C)NC(=O)[C@H](CCSC)NC(=O)[C@H](Cc2c[nH]cn2)NC(=O)[C@H](Cc2ccccc2)NC(=O)[C@H](Cc2c[nH]cn2)NC(=O)[C@H]([C@@H](C)O)NC(=O)[C@H](Cc2ccccc2)NC1=O |  |  | male Sprague-Dawley rat, plasma | intravenous | MRT | 13.7 h
O=C1[O][Pt]2([NH][C@@H]3CCCC[C@H]3[NH]2)[O]C1=O (relative stereo) |  |  | cynomolgus monkey, plasma | oral, 10 mg/kg | MRT | 19.7 h
C[C@@H](c1ccc2nccn2c1)n1nnc2ncc(-c3cnn(C)c3)nc21 |  |  | human, plasma | oral, 600 mg | Tmax | 4 h
